Screening data deposited in PubChem BioAssay by The Scripps Research Institute Molecular Screening Center.
Shown are actives, neighbours in structure and some others; about 4.5% of the full set was active somewhere.
OX1R antag-1 = OX1R (HCRTR1) antagonists, primary screen, fluorescence, CHO/OX1R cells, Fluo-8 calcium, orexin A | Orexin/Hypocretin receptor type 1 (Homo sapiens), O43613 | AID 434989, 2010 | 330,000 compounds, 0.43% hits | inhibition, % at 5 µM | Fluo-8 calcium fluorescence;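 active = inhibition above its plate's threshold, mean inhibition of all tested compounds on the plate plus 3 SD, cut at about 37% in these data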;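 note: 0% = orexin A challenge wells and 100% = SB-334867-A antagonist wells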
Target sequence (O43613 whole entry, looked up): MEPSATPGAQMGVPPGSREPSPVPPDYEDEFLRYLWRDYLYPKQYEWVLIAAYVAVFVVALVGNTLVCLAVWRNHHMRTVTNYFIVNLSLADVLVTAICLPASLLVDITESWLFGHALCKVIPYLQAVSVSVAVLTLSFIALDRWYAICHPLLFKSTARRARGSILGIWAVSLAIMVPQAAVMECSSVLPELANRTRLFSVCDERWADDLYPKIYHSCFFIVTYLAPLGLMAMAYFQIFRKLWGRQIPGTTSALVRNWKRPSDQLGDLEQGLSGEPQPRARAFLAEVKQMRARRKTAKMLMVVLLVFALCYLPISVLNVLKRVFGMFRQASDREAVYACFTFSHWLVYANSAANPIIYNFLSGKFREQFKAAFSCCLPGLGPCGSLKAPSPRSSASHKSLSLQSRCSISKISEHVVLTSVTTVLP
TAAR1 antag = human TAAR1 antagonists, primary screen, Fluo-8 calcium fluorescence, CHO RD-HGA16 cells. Trace amine-associated receptor 1 (Homo sapiens), Q96RJ0. antagonist. inhibition, % at 3 µM. 360,000 compounds, 1.5% hits;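 active = inhibition above a per-plate cutoff, the mean inhibition of test compounds on that plate plus 3 SD, cut at about 49% in these data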;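 note: 0% = DMSO plus EC80 beta-PEA response and 100% = DMSO alone without agonist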
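System: CHO RD-HGA16 cells bearing hTAAR1. Reagent: EC80 β-phenethylamine stimulus. Schedule: seeding 17-24 h prior, 75-min 37 °C, 30-min RT dye loading. Signal: Fluo-8 intracellular calcium dye fluorescence, real-time kinetic reads. Read-out: % inhibition from peak post-agonist over basal fluorescence ratio. Benchmarks: vehicle wells and EC80 agonist wells. Replicates: n of 1.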
OX1R antag-2 = antagonists of human orexin 1 receptor (OX1R). OX1R-expressing cells, FRET antagonist read-out. Orexin/Hypocretin receptor type 1 (Homo sapiens), O43613. 330,000 compounds, 1.8% hits. inhibition, % at 6.6 µM. AID 485270, 2010; in the data active = inhibition mostly above about 38%, no sharp cut-off; inactive = mostly below about 40%;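 note: 0% = agonist challenge alone and 100% = reference antagonist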
TAAR1 agonist = human TAAR1 agonists, primary screen, Fluo-8 calcium fluorescence, CHO RD-HGA16 cells. Trace amine-associated receptor 1 (Homo sapiens), Q96RJ0. vehicle wells 0%, saturating PEA agonist 100%. activation, % at 3 µM. 360,000 compounds, 0.99% hits. AID 624467, 2012;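 active = activation above the mean activation of all test compounds in the run plus 3 SD, cut at about 38% in these data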
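System: CHO-derived RD-HGA16 cells with stable Gα16 and human TAAR1 / Times: 17-24 h plating, Fluo-8 75 min 37 °C, 30 min RT / Technique: calcium-sensitive Fluo-8 signal, excitation 470-495, emission 515-575 nm / Measure: % activation relative to PEA EC100 response / Benchmarks: DMSO and PEA EC100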
CHO parental Ca = ATP-evoked calcium signal inhibitors, parental CHO, primary screen, counter-screen for OX1R antagonist project, cell-based, fluorescence, Fluo-8 calcium dye. parental CHO-K1, ATP-induced calcium, Fluo-8 fluorescence. inhibition, % at 5.6 µM. 330,000 compounds, 0.63% hits;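 active = inhibition above that plate's mean sample inhibition plus 3 SD, cut at about 26% in these data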;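 note: 0% = ATP-challenged DMSO wells and 100% = DMSO wells without ATP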
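Test system: parental CHO cells; detection: calcium-sensitive Fluo-8 fluorescence; evaluation: percent inhibition of calcium signal; also added: ATP as calcium-mobilizing challenge; repeats: one well per compound; control set: ATP-challenged DMSO wells low, unchallenged DMSO wells high; compound: single nominal dose of 5.6 µM per compound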
GPR7 antag = GPR7 receptor antagonists, primary screen, cell-based, fluorescence, single concentration | GPR7-expressing cells, fluorescence antagonist assay | inhibition, % at 4.4 µM | 290,000 compounds, 1.1% hits; in the data active = inhibition above about 16%, passing the limit was not always enough;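 note: cells stimulated with the agonist NPW; 0% = agonist with vehicle and 100% = vehicle without agonist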
Target sequence (P48145 whole entry, looked up): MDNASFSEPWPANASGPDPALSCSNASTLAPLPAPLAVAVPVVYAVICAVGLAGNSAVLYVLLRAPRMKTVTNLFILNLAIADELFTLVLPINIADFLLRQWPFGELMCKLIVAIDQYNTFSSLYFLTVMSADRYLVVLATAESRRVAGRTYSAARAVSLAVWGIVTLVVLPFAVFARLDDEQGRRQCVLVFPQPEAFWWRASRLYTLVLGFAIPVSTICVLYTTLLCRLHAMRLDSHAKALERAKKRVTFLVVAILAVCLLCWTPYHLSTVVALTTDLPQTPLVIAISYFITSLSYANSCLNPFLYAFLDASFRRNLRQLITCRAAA
GPR7 antag conf = GPR7 receptor antagonists, confirmation, cell-based, fluorescence, single concentration; shares compounds with GPR7 antag; GPR7-expressing cells, calcium fluorescence antagonist mode; inhibition, % at 4.4 µM; 2,400 compounds, 52% hits; AID 1952, 2009; in the data active = inhibition above about 24%;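 note: stimulated with the GPR7 agonist NPW; 0% = agonist plus vehicle and 100% = vehicle alone without agonist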
MCHR1 antagonist = MCHR1 antagonists in cells, counter-screen for GPR7 antagonist project, cell-based, fluorescence, human; shares compounds with GPR7 antag; MCHR1-expressing cells, fluorescence antagonist assay; inhibition, % at 4.4 µM; 2,400 compounds, 62% hits; AID 2148, 2009; in the data active = inhibition above about 22%;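 note: 0% = vehicle with agonist and 100% = vehicle without agonist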
* marks the source's active call; other numbers are inactive results; . = not tested or not shown.

SMILES	OX1R antag-1	TAAR1 antag	OX1R antag-2	TAAR1 agonist	CHO parental Ca	GPR7 antag	GPR7 antag conf	MCHR1 antagonist
[O-][N+](=C(c1ccccc1)c1ccccc1)c1ccccc1	.	-1.8	.	-0.7	.	.	.	.
CCn1c(SCCOc2ccc(Cl)cc2)nnc1-c1cccs1	-17.6	6.2	17.4	0.8	-20.1	28.8*	9.4	31.3*
O=C(Nc1cccc(F)c1)Nc1cccc(Cl)c1	24.3	-14.2	31.3	8.8	34.0	34.5*	39.6*	55.3*
CCOC(=O)N1CCN(C(=O)c2ccc(CSc3ccc(Cl)cc3)cc2)CC1	.	22.8	.	2.8	.	24.6*	21.7	49.2*
O=C(Nc1cc2c(cc1Br)OCCO2)c1cccnc1	-12.7	-15.2	8.7	1.8	-8.6	-4.0	.	.
COc1ccc(OC)c(/C=N/NC(=O)CCc2ccc(O)c(O)c2)c1	-11.3	-18.6	38.0	7.0	-3.6	-4.7	.	.
Cc1ccccc1NC(=O)CCN1CCCC1	-17.5	-25.5	-3.7	5.6	-1.4	-0.9	.	.
CC(C)c1ccccc1OCC(O)CN1CCN(S(=O)(=O)c2ccc([N+](=O)[O-])cc2)CC1 (stereo unspecified)	-13.4	43.8	9.4	0.7	0.4	46.7*	45.0*	76.0*
N=c1c(C(=O)NCc2ccc(F)cc2)cc2c(=O)n3ccccc3nc2n1CC1CCCO1 (stereo unspecified)	-24.1	-1.1	72.2*	-1.9	-16.7	21.6*	25.9*	12.5
CC(C)OC(=O)NCCOC(=O)Nc1ccccc1Cl	-9.6	-18.8	8.7	10.9	4.0	-11.4	.	.
COCCn1c(-c2ccccc2)csc1=Nc1cccnc1	-30.8	17.4	29.0	9.2	-19.4	-4.3	.	.
CN(C)CCCN(C(=O)c1cc(-c2cccs2)nc2ccccc12)c1nc2ccc(F)cc2s1	15.1	42.2	14.3	18.8	13.8	30.0*	58.2*	57.9*
C[C@]12c3[nH]c4ccccc4c3CCN1C(=O)C(CC(=O)NCC13CC4CC(CC(C4)C1)C3)C[C@@H]2C(=O)N1CCCCC1 (stereo partly specified)	-23.3	3.4	9.6	6.8	-35.1	.	.	.
COc1ccc(-n2c(=S)[nH]c3[nH]ncc3c2=O)cc1	-0.3	-12.1	2.9	1.7	-7.3	23.3*	0.0	3.9
CC(C)c1[nH]nc2c1C(c1ccc(F)cc1)N(Cc1ccccc1)C2=O (stereo unspecified)	.	-20.0	.	-0.1	.	.	.	.
CSc1ccc(CCNC(=O)c2ccc(CS(=O)Cc3ccccc3Cl)o2)cc1 (stereo unspecified)	-7.4	47.1	15.3	14.1	-23.3	-1.5	.	.
CC(C)c1ccc(C2NC(=S)NC3=C2C(=O)CC(C)(C)C3)cc1 (stereo unspecified)	-10.7	-9.5	28.3	1.4	-13.5	1.6	.	.
O=C(CCN1C(=O)c2ccccc2C1=O)Nc1ccc2c(c1)OCCO2	-21.2	16.4	8.5	13.7	-11.7	23.0*	0.2	-1.4
O=C(N/N=C/c1cc2c(cc1[N+](=O)[O-])OCO2)c1ccc2c(c1)OCO2	-20.2	-28.2	6.8	0.6	-3.0	-4.1	.	.
COC(=O)[C@H]1C[C@H](OC(=O)Nc2c(C)noc2C)[C@@]2(O)CN(S(=O)(=O)c3ccc(C)cc3)CC2[C@H]1C(=O)OC (stereo partly specified)	.	7.8	.	0.1	.	.	.	.
c1ccc(Cn2nnnc2C(c2cccs2)N2CCc3ccccc3C2)cc1 (stereo unspecified)	-4.0	.	4.8	.	-9.4	22.5*	-6.4	38.8*
O=C1c2cccc3cc([N+](=O)[O-])cc(c23)C(=O)N1CCN1CCCC1	.	5.7	.	-0.8	.	-7.5	.	.
NS(=O)(=O)c1ccc(CCNCc2cc(Br)ccc2OCc2ccccc2F)cc1	48.6*	36.2	20.0	8.0	59.6*	38.4*	53.4*	75.6*
CCOC(=O)C1(CCOc2ccccc2)CCN(Cc2cccc3nonc23)CC1	-33.5	6.6	7.1	3.7	-15.2	4.4	.	.
O=C(Nc1ccn(CCCNCCCN2CCCC2=O)c(=O)n1)OCc1ccccc1	.	-5.8	.	2.6	.	.	.	.
SMILES	OX1R antag-1	TAAR1 antag	OX1R antag-2	TAAR1 agonist	CHO parental Ca	GPR7 antag	GPR7 antag conf	MCHR1 antagonist
CC(=O)N(C)c1ccc(NC(=O)c2ccc([N+](=O)[O-])cc2Cl)cc1	-1.6	-21.3	38.6	4.7	-2.5	0.8	.	.
Cc1cc(S(=O)(=O)Nc2ccc(C(=O)NCC3(N4CCCCC4)CCCCC3)cc2)ccc1F	-25.5	2.3	7.1	1.1	-13.6	.	.	.
CC(NS(=O)(=O)c1ccc(Br)s1)c1ccccc1 (stereo unspecified)	-19.4	-21.8	21.6	-4.3	-14.4	-2.0	.	.
COc1ccc(CN2CCN(CC(O)Cn3c4ccccc4c4ccccc43)CC2)cc1 (stereo unspecified)	6.1	7.2	12.3	10.8	12.2	23.1*	46.7*	67.9*
Nc1nc(N)nc(-c2ccccc2-c2nc(N)nc(N)n2)n1	-5.0	-1.6	9.2	1.4	-10.2	13.8	-12.8	-7.2
O=C(Cn1cnc2ccc(Br)cc2c1=O)c1cccs1	-26.7	.	29.4	.	-4.5	-1.2	.	.
CSc1ccc2c(c1)N(CCC1CCCCN1C)c1ccccc1S2 (stereo unspecified)	12.2	38.7	10.8	17.6	28.3	42.5*	76.4*	83.3*
COC(=O)[C@@]1(Cc2ccc(OC)cc2)[C@H]2c3cc(C(=O)N(C)C)n(CCSCCO)c3C[C@H]2CN1C(=O)c1ccccc1	-28.1	.	7.0	.	-25.2	-4.1	.	.
CC(NC(=O)c1ccc(C#N)cc1)C1CC2CCC1C2 (stereo unspecified)	-18.8	13.6	8.6	-2.8	-11.5	23.4*	-4.2	13.2
CCOc1ccc(NS(=O)(=O)c2ccc(C(=O)NCC3(N4CCCCC4)CCCCC3)cc2)cc1	19.9	14.1	2.4	19.0	6.9	58.2*	20.9	34.2*
COc1cccc(NC(=O)CCNS(=O)(=O)c2cccc3nonc23)c1	-9.6	-2.2	26.5	1.9	-1.4	-7.2	.	.
COC(=O)COc1ccc(-c2ccccc2)cc1C=O	9.9	6.2	6.6	3.6	2.0	31.1*	16.7	38.3*
N#Cc1cn(N2CCCCC2)c(=O)[nH]c1=O	-15.8	-11.2	4.4	1.1	-0.8	-8.8	.	.
O=C(OC1C2CCC1C1CN(CCc3ccccc3)CC12)c1ccccc1 (stereo unspecified)	-14.2	-1.0	14.2	6.6	-15.2	42.4*	42.1*	23.7*
